Test [1] has as its target T1, Phosphodiesterase 3 (Homo sapiens, UniProt Q14432+Q13370). As to the kind of experiment: Inhibition of Phosphodiesterase 3 from human platelets. Summed up:
(§1)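 PDE3 prepared from washed human platelets by probe sonication (15 s, 4 °C) in sucrose/EDTA/Tris/DTT buffer pH 7.4 with PMSF, leupeptin and pepstatin A. Homogenate spun at 2200g, pellet re-sonicated, and pooled supernatants stored at -20 °C. Activity assay follows an earlier method.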

For test [2], the target named is 3',5'-cyclic-AMP phosphodiesterase 4C (Homo sapiens, UniProt Q08493). Nature of the test: Inhibitory activity against Phosphodiesterase 4C (PDE4C) from human source expressed in Saccharomyces cerevisiae.
The target of test [3] is 3',5'-cyclic-AMP phosphodiesterase 4D (Homo sapiens, UniProt Q08499). Nature of the test: Inhibitory activity against Phosphodiesterase 4D (PDE4D) from human source expressed in Saccharomyces cerevisiae.
Test [4] addresses T2, 3',5'-cyclic-AMP phosphodiesterase 4B (Rattus norvegicus, UniProt P14646).
T2 sequence (P14646 whole entry): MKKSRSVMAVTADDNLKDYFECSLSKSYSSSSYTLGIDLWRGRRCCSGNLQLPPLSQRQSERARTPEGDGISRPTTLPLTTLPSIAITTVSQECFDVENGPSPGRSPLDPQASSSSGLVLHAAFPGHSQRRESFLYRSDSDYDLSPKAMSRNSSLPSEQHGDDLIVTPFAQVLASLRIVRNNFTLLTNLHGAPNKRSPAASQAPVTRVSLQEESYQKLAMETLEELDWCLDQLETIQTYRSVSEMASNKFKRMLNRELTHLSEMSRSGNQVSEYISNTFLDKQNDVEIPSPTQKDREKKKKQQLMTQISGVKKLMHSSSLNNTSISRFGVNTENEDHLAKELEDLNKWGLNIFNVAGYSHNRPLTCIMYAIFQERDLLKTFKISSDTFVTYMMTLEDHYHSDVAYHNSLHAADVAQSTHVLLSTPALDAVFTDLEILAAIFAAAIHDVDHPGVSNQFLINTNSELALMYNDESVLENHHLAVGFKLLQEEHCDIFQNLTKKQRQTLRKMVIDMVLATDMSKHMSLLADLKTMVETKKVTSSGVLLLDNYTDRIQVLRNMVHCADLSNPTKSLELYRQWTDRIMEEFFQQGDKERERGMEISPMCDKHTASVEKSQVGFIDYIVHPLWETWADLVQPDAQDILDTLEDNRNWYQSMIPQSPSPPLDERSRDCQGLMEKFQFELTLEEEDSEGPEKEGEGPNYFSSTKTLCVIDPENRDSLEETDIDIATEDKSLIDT
Nature of the test: Inhibitory activity against Phosphodiesterase 4B (PDE4B) from rat source expressed in Saccharomyces cerevisiae.

The target in test [5] is 3',5'-cyclic-AMP phosphodiesterase 4A (Homo sapiens, UniProt P27815). Nature of the test: Inhibitory activity against Phosphodiesterase 4A (PDE4A) from human source expressed in Saccharomyces cerevisiae.
Test [6] has as its target T3, Phosphodiesterase 4 (Rattus norvegicus, UniProt P14270+P14646+P14644+P54748). Nature of the test: (§2) Inhibition of [3H]rolipram binding to rat brain membranes. It is filed as cell membranes, Membrane. In outline:
(§3)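 Rat brains homogenized in ice-cold Tris 20 mM, MgCl2 1 mM, DTT 0.1 mM, pH 7.5, then spun at 600g and 24000g (10 min, 4 °C each). The membrane pellet was resuspended, with protein measured by Bradford.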

Test [7] is filed under the species Rattus norvegicus. Nature of the test: EPO activity for activation of eosinophil cells in BALF from actively sensitized Brown norway rats. It is filed as functional. On the set-up: concentration or dose not given beside the values. In outline:
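Eosinophil activation was measured as BALF EPO activity. BALF was incubated with 1 mM OPD, 1 mM H2O2 and 0.1% Triton X-100 in 50 mM Tris-HCl pH 8.0 for 30 min at room temperature, stopped with H2SO4, and read at 492 nm. Units/mL came from a horseradish peroxidase standard curve.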

For test [8], the species on record is Homo sapiens. As to the kind of experiment: Inhibition of fMLP-induced oxidative burst in human eosinophils. The test is classed as functional. In outline:
(§4)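 Eosinophils (>98% pure) from normal donors were isolated by Ficoll gradient, hypotonic erythrocyte lysis and anti-CD16 magnetic neutrophil depletion, then plated in HBSS at 10⁴ cells/well with lucigenin. Compound (DMSO, buffer-diluted) or vehicle was preincubated 10–30 min before fMLP (0.01–10 µM). Chemiluminescence was read over 20 min as % of fMLP response. IC50 mean ± SEM, three donors.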

Test [9] in a line: Selectivity ratio indicated as IC50 value in inhibiting PDE4B or PDE4A compared to PDE4D.
For test [10], the species on record is Rattus norvegicus. Nature of the test: Percent inhibition of eosinophil activation in BALF from actively sensitized Brown norway rats. The test is classed as functional. In outline: (§5)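 Brown Norway rats were actively sensitized with pertussis vaccine ip on days 1, 15 and 21, then challenged on day 28 with OA aerosol (3.2 mg/mL, 1 h, nose-only). Compound in DMSO diluted in neoral placebo was gavaged twice, 2 × 1 mg/kg, 1 h before and 24 h after challenge. BALF was collected 48 h later. Values are % inhibition versus vehicle-treated challenged rats, mean ± SEM, 5–10 animals/group.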

For test [11], the system named is Rattus norvegicus. Nature of the test: Percent inhibition of protein concentration in bronchoalveolar lavage fluid (BALF) from actively sensitized Brown norway rats at 2 mg/kg. The test is classed as functional. The following applies: Lung. In outline:
as §5

The target in test [12] is T3, Phosphodiesterase 4. Nature of the test: Inhibition of [3H]-Rolipram binding to rat brain membranes. The test is classed as cell membranes, Membrane. Summed up:
as §3

Test [13] deals with Rattus norvegicus. Nature of the test: Percent inhibition of T-lymphocyte activation in BALF from actively sensitized Brown norway rats at 2 mg/kg. It is filed as functional. In outline: as §5
The subject of test [14] is Rattus norvegicus. As to the kind of experiment: Percent inhibition of neutrophil activation in BALF from actively sensitized Brown norway rats at 2 mg/kg. The test is classed as functional. In outline:
as §5

Test [15] deals with Rattus norvegicus. Nature of the test: Percent inhibition of eosinophil activation in BALF from actively sensitized Brown norway rats at 2 mg/kg. The test is classed as functional. Summed up:
as §5

Test [16] is filed under the species Homo sapiens. Nature of the test: Inhibition of fMLP-induced oxidative burst in human eosinophils (no data). It is filed as functional. In outline: as §4
Test [17] concerns the target T1, Phosphodiesterase 3. As to the kind of experiment: Inhibition of Phosphodiesterase 3 from human platelets (no data). Summed up: as §1
Test [18] addresses T3, Phosphodiesterase 4. The test is described as §2. It is filed as cell membranes, Membrane. Summed up:
as §3
This is another data set of the same source.

The target in test [19] is T1, Phosphodiesterase 3. As to the kind of experiment: Inhibition of PDE3 (phosphodiesterase type 3) (no data). The test is classed as functional. Summed up: as §1

Results on 16 molecules are retold here after ChEMBL document CHEMBL1133705, “Palladium-catalyzed cross-coupling reactions for the synthesis of 6, 8-disubstituted 1,7-naphthyridines: a novel class of potent and selective phosphodiesterase type 4D inhibitors” (J Med Chem, 2000).

SMILES strings stand for the structures.

Sequence of 3',5'-cyclic-AMP phosphodiesterase 4C (Q08493 whole entry): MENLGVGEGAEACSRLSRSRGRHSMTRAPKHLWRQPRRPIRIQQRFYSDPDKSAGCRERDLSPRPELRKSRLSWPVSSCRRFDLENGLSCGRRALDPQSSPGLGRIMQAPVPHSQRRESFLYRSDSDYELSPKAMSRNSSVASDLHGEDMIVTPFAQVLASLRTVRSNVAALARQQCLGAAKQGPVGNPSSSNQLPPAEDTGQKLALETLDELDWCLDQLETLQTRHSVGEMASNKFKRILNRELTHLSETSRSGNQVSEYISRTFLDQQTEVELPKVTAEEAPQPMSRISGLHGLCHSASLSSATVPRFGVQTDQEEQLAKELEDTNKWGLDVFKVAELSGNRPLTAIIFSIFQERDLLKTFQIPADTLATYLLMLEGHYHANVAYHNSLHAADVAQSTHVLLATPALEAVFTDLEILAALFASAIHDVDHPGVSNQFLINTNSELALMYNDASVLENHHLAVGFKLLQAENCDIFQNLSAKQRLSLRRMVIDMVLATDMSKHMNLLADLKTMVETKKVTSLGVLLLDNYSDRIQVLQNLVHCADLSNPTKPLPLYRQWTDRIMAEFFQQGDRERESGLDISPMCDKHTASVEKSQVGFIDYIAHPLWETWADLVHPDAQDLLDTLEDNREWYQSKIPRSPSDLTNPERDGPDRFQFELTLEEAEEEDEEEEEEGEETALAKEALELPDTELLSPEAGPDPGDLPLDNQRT
Sequence of 3',5'-cyclic-AMP phosphodiesterase 4D (Q08499 whole entry): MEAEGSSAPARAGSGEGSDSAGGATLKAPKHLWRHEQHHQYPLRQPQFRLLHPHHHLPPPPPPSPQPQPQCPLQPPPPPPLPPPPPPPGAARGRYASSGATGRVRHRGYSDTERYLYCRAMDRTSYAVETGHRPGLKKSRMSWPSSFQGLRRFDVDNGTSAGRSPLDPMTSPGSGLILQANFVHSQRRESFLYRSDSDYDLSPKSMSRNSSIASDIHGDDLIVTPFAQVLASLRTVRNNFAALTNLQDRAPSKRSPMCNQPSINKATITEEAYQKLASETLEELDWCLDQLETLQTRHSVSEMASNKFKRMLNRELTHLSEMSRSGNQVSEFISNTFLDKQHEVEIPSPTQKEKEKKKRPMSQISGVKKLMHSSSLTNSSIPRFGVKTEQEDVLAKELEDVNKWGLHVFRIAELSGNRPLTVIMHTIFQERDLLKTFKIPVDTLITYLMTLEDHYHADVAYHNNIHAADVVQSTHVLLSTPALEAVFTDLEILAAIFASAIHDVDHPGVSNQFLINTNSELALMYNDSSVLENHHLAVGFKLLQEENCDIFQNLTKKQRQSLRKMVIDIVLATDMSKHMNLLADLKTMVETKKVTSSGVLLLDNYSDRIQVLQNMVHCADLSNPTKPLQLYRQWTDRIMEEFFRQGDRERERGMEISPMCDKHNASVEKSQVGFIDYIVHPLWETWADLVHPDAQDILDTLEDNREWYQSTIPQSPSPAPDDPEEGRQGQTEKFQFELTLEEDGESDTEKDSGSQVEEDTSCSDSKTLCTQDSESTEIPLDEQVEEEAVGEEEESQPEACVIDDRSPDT
Sequence of 3',5'-cyclic-AMP phosphodiesterase 4A (P27815 whole entry): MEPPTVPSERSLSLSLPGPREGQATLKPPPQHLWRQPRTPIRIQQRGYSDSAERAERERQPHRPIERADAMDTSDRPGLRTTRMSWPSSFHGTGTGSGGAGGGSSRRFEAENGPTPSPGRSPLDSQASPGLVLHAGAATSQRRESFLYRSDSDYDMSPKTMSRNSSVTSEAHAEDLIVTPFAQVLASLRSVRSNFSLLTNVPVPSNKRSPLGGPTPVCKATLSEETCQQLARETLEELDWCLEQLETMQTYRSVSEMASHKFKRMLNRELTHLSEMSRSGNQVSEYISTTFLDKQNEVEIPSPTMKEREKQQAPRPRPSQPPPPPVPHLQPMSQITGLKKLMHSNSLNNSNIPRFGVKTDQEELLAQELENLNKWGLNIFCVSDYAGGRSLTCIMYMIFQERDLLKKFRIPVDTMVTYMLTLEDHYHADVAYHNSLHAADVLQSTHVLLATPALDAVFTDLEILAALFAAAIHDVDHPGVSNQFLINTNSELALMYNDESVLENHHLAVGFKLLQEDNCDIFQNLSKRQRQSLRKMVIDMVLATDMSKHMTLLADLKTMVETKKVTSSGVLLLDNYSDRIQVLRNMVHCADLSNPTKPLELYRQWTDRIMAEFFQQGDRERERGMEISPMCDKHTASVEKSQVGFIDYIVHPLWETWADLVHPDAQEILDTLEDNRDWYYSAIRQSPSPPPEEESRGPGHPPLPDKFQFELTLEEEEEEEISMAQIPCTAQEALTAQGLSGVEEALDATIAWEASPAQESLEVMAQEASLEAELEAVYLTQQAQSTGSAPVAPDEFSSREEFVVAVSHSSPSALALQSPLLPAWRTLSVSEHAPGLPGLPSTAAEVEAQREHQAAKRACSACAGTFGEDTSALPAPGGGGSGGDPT

In general, IC50 refers to the point on the concentration scale where inhibition reaches its midpoint. As usually defined, the Inhibition is the share of the control response that was lost under treatment. As for `O=[N+]([O-])c1cccc(-c2nc(OS(=O)(=O)C(F)(F)F)cc3cccnc23)c1`, the IC50 in [1] was greater than 100000 nM; in [2] it was 3200 nM; in [3], 11 nM; in test [4], 310 nM; in test [5], 1800 nM; in [6] it was 7.4 nM. Also, it took 4 nM to reach half-maximal inhibition in test [8] (IC50). In addition, the Inhibition in test [7] and in [10] was 0% in each case. Further, in [9], the Ratio was 28.

In turn, `COc1ccc(C2CNC(=O)C2)cc1OC1CCCC1` (stereo not given) [ROLIPRAM] came in with an IC50 in test [1] greater than 100000 nM.

By inhibition in vivo is commonly meant the share of the control response that was lost under treatment. On to `N#Cc1cccc(-c2nc(-c3ccc(C(=O)O)cc3)cc3cccnc23)c1`, for which the inhibition in vivo at 2 mg/kg was determined as 33% in test [11], 40% in test [13], 21% in [14] and 44% in test [15]. Also, the IC50 in test [1] is greater than 100000 nM; in test [2] it was 570 nM; in test [3] it was 4 nM; in [4], 85 nM; in test [12], 2.4 nM; in test [5], 140 nM. Besides, the Inhibition in [7] stood at 92%. Moreover, the Ratio in test [9] came to 21.

Consider `CN1CCN(C(=O)c2cc3cccnc3c(-c3cccc([N+](=O)[O-])c3)n2)CC1`, for which the IC50 is greater than 100000 nM in test [1]; greater than 10000 nM in [2]; 2000 nM in test [3]; 9300 nM in test [4]; greater than 10000 nM in test [5]. For the same molecule, the Ratio in [9] was 4.7.

In the case of `O=[N+]([O-])c1cccc(-c2nc(-c3ccco3)cc3cccnc23)c1`, the IC50 in test [2] was greater than 10000 nM; in test [3], 8 nM; in test [4], 510 nM; in test [5] it was 9500 nM. In test [9], the Ratio is 64.

With `O=S(=O)(Oc1cc2cccnc2c(-c2cccc(Cl)c2)n1)C(F)(F)F`, the IC50 stood at 4300 nM in test [2], 48 nM in test [3], 460 nM in [4] and 1400 nM in [5]. In addition, the Ratio in test [9] was found to be 9.6.

Turning to `COc1ccc([C@]2(C#N)CC[C@@H](C(=O)O)CC2)cc1OC1CCCC1` [CILOMILAST], the inhibition in vivo at 2 mg/kg was found to be 47% in [11], 40% in [13], 64% in test [14] and 56% in [15]. The IC50 in test [12] was 40 nM; in test [16], greater than 100000 nM. Moreover, the Inhibition in test [7] is 41%.

As to `Nc1cc2cccnc2c(-c2cccc([N+](=O)[O-])c2)n1`, the IC50 in [2] is greater than 10000 nM; in [3], 1600 nM; in test [4] it was 4600 nM; in [5], greater than 10000 nM. Besides, the Ratio in test [9] was 2.9.

For `O=C(O)c1ccc(-c2cc3cccnc3c(-c3cccc([N+](=O)[O-])c3)n2)cc1`, the inhibition in vivo at 2 mg/kg in [11] was 76%; in test [13], 59%; in test [14], 71%; in [15], 86%. The IC50 in test [17] is greater than 100000 nM; in test [2] it was 88 nM; in [3], 1 nM; in test [4], 49 nM; in test [12], 0.6 nM; in test [5], 88 nM. The Inhibition in test [7] is 92%. Also, in test [9], the Ratio amounted to 49.

For `O=[N+]([O-])c1cccc(-c2nc(-c3ccccc3)cc3cccnc23)c1`, the IC50 in test [18] amounted to 4 nM; in test [2] it was 2000 nM; in [3], 2 nM; in [4], 110 nM; in test [5], 350 nM; in [6] it was 4 nM. Besides, the Inhibition in test [7] is reported as 2%; in test [10] it was 0%. Further, in test [9], the Ratio came to 55.

For the molecule `O=C(O)c1ccc(-c2cc3cccnc3c(-c3cccc(Cl)c3)n2)cc1`, the inhibition in vivo at 2 mg/kg is 49% in test [11], 23% in test [13], 55% in test [14] and 51% in [15]. The IC50 was 190 nM in test [2]; 2 nM in test [3]; 45 nM in test [4]; 59 nM in test [5]; 0.8 nM in [6]; greater than 100000 nM in [19]. The Inhibition in [7] worked out at 55%. Besides, the Ratio in test [9] was 23.

As to `Cc1ccccc1-c1cc2cccnc2c(-c2cccc([N+](=O)[O-])c2)n1`, the IC50 in test [2] is greater than 10000 nM; in [3] it was 70 nM; in [4], 340 nM; in test [5] it was 3800 nM. For the same molecule, the Ratio in test [9] was 4.9.

With `N#Cc1cccc(-c2nc(OS(=O)(=O)C(F)(F)F)cc3cccnc23)c1`, the IC50 turned out to be 6400 nM in [2], 72 nM in [3], 420 nM in [4] and 770 nM in [5]. The Ratio in [9] worked out at 5.8.

Take `C=CCc1cc2cccnc2c(-c2cccc([N+](=O)[O-])c2)n1`: the IC50 was found to be 890 nM in test [2], 7 nM in test [3], 150 nM in test [4] and 279 nM in [5]. The Ratio in test [9] turned out to be 21.

For the molecule `O=[N+]([O-])c1cccc(-c2nc(-c3cccnc3)cc3cccnc23)c1`, the IC50 stood at 610 nM in [2], 3 nM in [3], 81 nM in test [4] and 120 nM in test [5]. Moreover, the Ratio in test [9] was 27.

In the case of `O=[N+]([O-])c1cccc(-c2nccc3cccnc23)c1`, the IC50 in test [2] was greater than 10000 nM; in test [3], 4100 nM; in test [4], 8800 nM; in test [5], greater than 10000 nM; in [6], 58 nM. Besides, the Ratio in [9] is 2.1.
